MEKK3 PB1 HTS: modulators (inhibitors or enhancers) of MEK5 binding to human MEKK3 PB1 domain; Q99759; bead-based flow cytometry, Alexa488-MEK5 binding to MEKK3; actives lie on both sides; 0 = blocked by unlabeled MEK5, 100 = vehicle; binding response (% of control), % at 10 µM; 1.4% of 290,000 active;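 active = binding response more than 3 SD above or below the average of its plate-row segment, actives on both sides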;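 also: Alexa488 bead fluorescence after subtracting the streptavidin-only scavenger bead signal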
Target sequence (Q99759 whole entry, looked up, the tested form may be a part): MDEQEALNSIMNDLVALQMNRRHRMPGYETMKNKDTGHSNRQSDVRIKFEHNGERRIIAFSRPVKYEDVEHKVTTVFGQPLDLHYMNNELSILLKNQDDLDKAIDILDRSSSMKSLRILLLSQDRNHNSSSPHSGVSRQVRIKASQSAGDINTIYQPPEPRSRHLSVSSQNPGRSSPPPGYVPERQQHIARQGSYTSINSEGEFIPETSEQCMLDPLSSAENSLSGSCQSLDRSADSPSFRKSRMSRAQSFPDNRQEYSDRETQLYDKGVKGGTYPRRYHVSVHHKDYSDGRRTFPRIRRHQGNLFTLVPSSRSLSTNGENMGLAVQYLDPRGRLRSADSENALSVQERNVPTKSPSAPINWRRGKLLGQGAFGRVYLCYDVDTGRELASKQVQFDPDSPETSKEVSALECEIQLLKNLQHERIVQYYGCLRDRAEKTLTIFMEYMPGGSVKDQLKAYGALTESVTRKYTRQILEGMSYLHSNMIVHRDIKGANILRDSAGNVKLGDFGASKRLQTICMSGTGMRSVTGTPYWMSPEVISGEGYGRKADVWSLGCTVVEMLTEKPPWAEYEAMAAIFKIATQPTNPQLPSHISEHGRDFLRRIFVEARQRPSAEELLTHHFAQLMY
MEKK2mut PB1 HTS: signal of MEK5 binding to mutant human MEKK2 PB1 domain. bead flow cytometry, Alexa488-MEK5 binding to MEKK2 mutant. percent response, % at 10 µM. 0.35% of 290,000 active. AID 1530; in the data active = percent response above about 24%, passing the limit was not always enough
ABCG2 inh: inhibitors of human ABCG2 transporter, ABCB1 counter-screen; Q9UNQ0; IgMXP3 cells, JC-1 efflux, flow cytometry; inhibition, % at 6.6 µM; 0.1% of 190,000 active; AID 1325;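 active = inhibition above 80%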;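 also: 0% = DMSO and 100% = nicardipine control wells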
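Test system: ABCG2 IgMXP3 and barcoded ABCB1 CCRF-Adr cell mix; Schedule: cells with compound and JC-1, 10 min at 25 °C, rotating, no wash; Technique: flow cytometry of retained JC-1 fluorescence; Measure: % inhibition of efflux relative to nicardipine and DMSO; Controls: nicardipine high and DMSO low controls.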
MEKK2wt PB1 HTS: raises or lowers MEK5 binding to wildtype human MEKK2 PB1 domain; AID 1531; Q9Y2U5; binding response (% of control), % at 10 µM; bead flow cytometry, Alexa488-MEK5 binding to MEKK2 WT; actives lie on both sides; 1.1% of 290,000 active; in the data active = binding response below about 67% or above about 130%
ABCB1 block: inhibitors of human ABCB1 transporter, ABCG2 counter-screen; inhibition, % at 6.6 µM; P08183; 0.067% of 190,000 active; CCRF-Adr cells, JC-1 efflux, flow cytometry; in the data active = inhibition above about 40%;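 also: 0% = vehicle and 100% = reference inhibitor; higher value means more JC-1 retained so stronger ABCB1 efflux block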
Efflux pump inh: blocks antifungal efflux pumps in multiplex yeast assay | S. cerevisiae Candida pump triplex, Nile Red efflux | inhibition, % at 10 µM | 0.44% of 330,000 active;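 active = plate passing quality check with inhibition over a set limit, or well fluorescence over plate mean plus 4 SD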;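 also: Nile Red retained in pooled yeast measured as flow cytometry median fluorescence; 0% = buffer negative control and 100% = Enniatin B positive control; higher means more Nile Red kept so more efflux inhibition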
MEKK2wt confirm: raises or lowers MEK5 binding to wildtype human MEKK2, retest; shares compounds with MEKK3 PB1 HTS; bead flow cytometry, Alexa488-MEK5 binding to MEKK2 WT; actives lie on both sides; binding response (% of control), % at 10 µM; 2.4% of 5,900 active; AID 1892; in the data active = binding response below about 16% or above about 210%; inactive = in between
MEKK2mut confirm: signal of MEK5 binding to mutant human MEKK2, retest. shares compounds with MEKK3 PB1 HTS. bead flow cytometry, Alexa488-MEK5 binding to MEKK2 mutant. percent response, % at 10 µM. 2% of 5,900 active. AID 1893; in the data active = percent response mostly above about 71%, no sharp cut-off; inactive = mostly below about 38%;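 also: higher means compound restores mutant binding toward wildtype level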
MEKK3 confirm: confirmation of inhibitors of MEK5 binding to human MEKK3 | 1.8% of 5,900 active | shares compounds with MEKK3 PB1 HTS | AID 1894 | binding response (% of control), % at 10 µM | bead flow cytometry, Alexa488-MEK5 binding to MEKK3; active compounds read low;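 active = binding response below 72% of control, or above a set upper limit, though filed actives all read lower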;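 also: 100% = DMSO only wells and 0% = binding blocked by excess unlabeled MEK5; lower values mean stronger disruption of MEK5 binding to MEKK3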
* = called active by the depositor; x = not tested or not shown; [ ] = remark or other dose. This is a sample that favours compounds with a hit; in the whole collection about 2.5% have one here.

SMILES	MEKK3 PB1 HTS	MEKK2mut PB1 HTS	ABCG2 inh	MEKK2wt PB1 HTS	ABCB1 block	Efflux pump inh	MEKK2wt confirm	MEKK2mut confirm	MEKK3 confirm
CSc1ccc(C2C(C(=O)c3ccco3)=C(O)C(=O)N2c2nnc(SC)s2)cc1 (centres undefined)	98.0	-2.0	x	95.0	x	0.1	x	x	x
Cn1c(C(=O)NCc2cccnc2)cc2sccc21	100.0	2.0	0.5	104.0	-0.3	-0.2	x	x	x
CCCCCC(=O)Nc1ccc(C2C(=O)c3ccccc3C2=O)cc1	104.0	3.0	x	101.0	x	0.1	x	x	x
Cc1cccc(C(=O)NCCc2ccccc2)c1	99.0	3.0	x	96.0	x	-0.1	x	x	x
CN(C(=O)c1ccc(Br)o1)C1CCCCC1	109.0	10.0	x	108.0	x	0.2	x	x	x
Cc1cc(=O)[nH]c2ccccc12	118.0	8.0	0.9	116.0	0.3	0.0	x	x	x
COc1ccccc1NC(=O)NC(N)=O	109.0	2.0	3.0	110.0	0.9	-0.1	x	x	x
O=C(/C=C\c1ccccc1OC(=O)c1ccccc1F)c1cc2ccccc2o1	135.0*	0.0	0.3	103.0	0.1	-0.2	105.0	0.0	109.0
O=C1/C(=C/c2ccncc2)SC(=S)N1N1CCOCC1	42.0*[inhibitor]	-12.0	x	37.0*[inhibitor]	x	0.0	99.0	-4.0	103.0
COc1ccc(Nc2c3c(nc4c(-c5ccccc5)c(C)nn24)CCC3)cc1	128.0*	0.0	8.0	116.0	1.0	0.1	98.0	0.0	106.0
CCOC(=O)N1CCN(c2ccncc2S(=O)(=O)N2CCCCC2)CC1	104.0	5.0	x	104.0	x	0.0	x	x	x
N#CC(C#N)=CC1=C2OC(c3ccccc3)=CC(c3ccccc3)=C2CCC1	74.0*[inhibitor]	-12.0	1.7	72.0*[inhibitor]	-0.1	-0.1	75.0	-3.0	77.0
COc1ccc2c(c1)-c1nc(/N=C/c3ccccc3O)sc1CC2	104.0	50.0	12.2	101.0	1.2	0.5	x	x	x
N/C(=N\OC(=O)C(c1ccccc1)c1ccccc1)c1ccccn1	2.0*[inhibitor]	1.0	0.0	2.0*[inhibitor]	0.7	0.0	97.0	-7.0	99.0
CN(CC(=O)Nc1cccc2c1CCCC2)S(=O)(=O)c1ccccc1	80.0*[inhibitor]	-4.0	5.0	88.0	0.6	-0.1	99.0	6.0	100.0
CN(C(=O)NC(=O)C1=C(N2CCOCC2)/C(=C/c2ccccc2)CC1)S(C)(=O)=O	2.0*[inhibitor]	-28.0	-0.1	-2.0*[inhibitor]	-0.1	-0.1	107.0	9.0	102.0
CCN(C(=O)N(CC)c1ccccc1)c1ccccc1	x	x	x	x	x	0.0	x	x	x
Fc1ccc(CNC(=S)NCc2ccc(F)cc2)cc1	103.0	6.0	x	104.0	x	0.0	x	x	x
CCCSC1=N/C(=C/c2ccsc2)C(=O)N1c1ccccc1	99.0	-4.0	8.0	98.0	1.1	3.3	x	x	x
Cc1nn(C)c(C(=O)Sc2cccc(Cl)c2)c1[N+](=O)[O-]	133.0*	28.0	x	115.0	x	0.2	97.0	-6.0	97.0
CC(C)c1ccc(C2C3CSCC=C3C(C#N)=C(N)C2(C#N)C#N)cc1 (centres undefined)	1.0*[inhibitor]	-21.0	-1.2	1.0*[inhibitor]	0.0	-0.1	88.0	-2.0	98.0
CC(C)(c1ccccc1)c1ccc(OCCCN2CCNCC2)cc1	113.0	15.0	1.0	150.0*	0.1	0.1	125.0	10.0	105.0
COc1ccccc1N(CC(=O)NCCSc1ccccc1)S(C)(=O)=O	95.0	-1.0	8.1	93.0	0.7	0.0	x	x	x
CCC(=O)N(C)CCc1cc2c(c(OC)c1/C=N/NC(=O)c1ccccc1O)OCO2	119.0	1.0	38.3	108.0	4.3	0.3	x	x	x
CCOC(=O)c1ccc(N=CC2=C(O)CC(C)(C)CC2=O)cc1	105.0	7.0	1.6	106.0	0.2	-0.1	x	x	x
SMILES	MEKK3 PB1 HTS	MEKK2mut PB1 HTS	ABCG2 inh	MEKK2wt PB1 HTS	ABCB1 block	Efflux pump inh	MEKK2wt confirm	MEKK2mut confirm	MEKK3 confirm
CC(C(=O)NCCS(=O)(=O)c1ccc(Cl)cc1)S(=O)(=O)c1ccccc1 (centres undefined)	152.0*	8.0	1.4	139.0	1.1	-0.1	106.0	4.0	102.0
C=CCSc1nc2c(c(=O)[nH]1)C(c1ccccc1)C(C#N)=C(N)O2 (centres undefined)	132.0*	30.0	x	108.0	x	-0.1	98.0	-5.0	97.0
COc1nc(OC)nc(N2CCCCCC2)n1	98.0	5.0	0.7	100.0	0.1	-0.1	x	x	x
CCc1cccc(CC)c1NC(=O)COC(=O)c1ccccc1-c1nc2ccccc2s1	48.0*[inhibitor]	-2.0	22.7	72.0	2.0	0.1	93.0	-6.0	102.0
CCOC(=O)c1c(C)[nH]c(C2=NNC(=NC3CC3)SC2)c1C	107.0	-3.0	2.5	105.0	0.2	0.0	x	x	x
CN1CCN(CC(=O)Nc2nc3ccccc3s2)CC1	100.0	8.0	x	109.0	x	0.0	x	x	x
COc1ccc(-c2coc3c(CN4CCCCC4)c(O)c(CN4CCCCC4)c(O)c3c2=O)cc1	107.0	18.0	4.9	144.0*	0.6	0.3	150.0	31.0	105.0
COc1ccc(CCN(C)CC(O)COc2c(C)ccc(C)c2C)cc1OC (centres undefined)	104.0	3.0	x	109.0	x	0.2	x	x	x
CCNc1nc(Oc2ccc(C(=O)OCC)cc2)nc(N2CCOCC2)n1	135.0*	1.0	3.5	117.0	0.9	0.0	98.0	-1.0	101.0
COc1ccc(S(=O)(=O)NCCCN2CCOCC2)cc1F	97.0	-2.0	x	95.0	x	0.0	x	x	x
O=C(CCCCCN1C(=O)c2cccc3cccc(c23)C1=O)NCc1cccnc1	49.0*[inhibitor]	-44.0	x	51.0	x	0.3	105.0	6.0	105.0
Cc1ccc(/C=C/C(=O)NC2=NCCS2)cc1	104.0	34.0	17.7	144.0*	0.4	-0.4	126.0	13.0	106.0
COC(=O)c1sc(NC(=O)COc2cccc(C)c2)nc1C	141.0*	2.0	-0.3	114.0	-0.3	-0.3	66.0	-26.0	62.0*
